The text below walks through data of ChEMBL document CHEMBL3352462, “Aldosterone synthase inhibitors as promising treatments for mineralocorticoid dependent cardiovascular and renal diseases” (J Med Chem, 2014).

Each structure is given as a SMILES string.

Data set [1] addresses T1, Cytochrome P450 11B2, mitochondrial (Homo sapiens, UniProt P19099).
T1 sequence (P19099 whole entry): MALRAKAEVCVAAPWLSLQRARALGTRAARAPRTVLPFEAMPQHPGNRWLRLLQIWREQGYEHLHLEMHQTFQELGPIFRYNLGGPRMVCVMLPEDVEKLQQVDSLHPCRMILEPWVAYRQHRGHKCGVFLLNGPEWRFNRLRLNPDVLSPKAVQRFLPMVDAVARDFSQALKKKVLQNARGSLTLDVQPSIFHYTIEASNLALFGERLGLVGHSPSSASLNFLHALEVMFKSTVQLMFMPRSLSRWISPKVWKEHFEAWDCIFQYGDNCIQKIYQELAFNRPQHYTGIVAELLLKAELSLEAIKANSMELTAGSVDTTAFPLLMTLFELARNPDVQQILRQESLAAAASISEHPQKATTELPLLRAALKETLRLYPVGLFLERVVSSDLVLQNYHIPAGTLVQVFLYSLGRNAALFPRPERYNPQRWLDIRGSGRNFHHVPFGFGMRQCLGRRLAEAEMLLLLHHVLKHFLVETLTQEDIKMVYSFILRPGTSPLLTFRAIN
In words: Inhibition of human CYP11B2 expressed in G402 cells. Type of data set: cell-based, G-402.

The species entered for data set [2] is Homo sapiens. As to the kind of experiment: Selectivity ratio of IC50 for human CYP11B1 to IC50 for human CYP11B2. Summed up:
(§1)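 Whole-cell assay in V79MZ (Chinese hamster lung fibroblast) cells stably expressing human CYP11B2; a parallel line stably expressing human CYP11B1 gives the counter-target IC50. Selectivity is expressed as the CYP11B1/CYP11B2 IC50 ratio.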

Data set [3] has as its target T1, Cytochrome P450 11B2, mitochondrial. In words: Inhibition of human CYP11B2 expressed in NCI-H295R cells assessed as reduction in aldosterone formation. Type of data set: cell-based.
In the next data set the target is T2, Cytochrome P450 1A2 (Homo sapiens, UniProt P05177).
T2 sequence (P05177 whole entry): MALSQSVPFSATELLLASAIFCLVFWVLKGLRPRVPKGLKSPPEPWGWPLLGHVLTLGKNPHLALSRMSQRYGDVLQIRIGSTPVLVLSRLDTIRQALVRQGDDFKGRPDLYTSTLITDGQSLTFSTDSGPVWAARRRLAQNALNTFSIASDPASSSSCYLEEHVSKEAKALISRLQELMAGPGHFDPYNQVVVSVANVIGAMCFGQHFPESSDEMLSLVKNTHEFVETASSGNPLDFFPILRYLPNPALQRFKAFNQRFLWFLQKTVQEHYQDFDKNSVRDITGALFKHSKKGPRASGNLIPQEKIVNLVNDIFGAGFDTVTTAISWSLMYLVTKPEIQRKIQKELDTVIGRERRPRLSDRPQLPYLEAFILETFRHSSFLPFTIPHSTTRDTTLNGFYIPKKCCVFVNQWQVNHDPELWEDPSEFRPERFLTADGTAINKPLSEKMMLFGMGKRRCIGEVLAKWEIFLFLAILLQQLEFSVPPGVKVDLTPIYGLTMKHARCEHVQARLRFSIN
As to the kind of experiment: Inhibition of CYP1A2 (unknown origin). Type of data set: ADME.

The target of data set [4] is T1, Cytochrome P450 11B2, mitochondrial. In words: Inhibition of human aldosterone synthase.
Data set [5] addresses T3, Cytochrome P450 11B1, mitochondrial (Homo sapiens, UniProt P15538).
T3 sequence (P15538 whole entry): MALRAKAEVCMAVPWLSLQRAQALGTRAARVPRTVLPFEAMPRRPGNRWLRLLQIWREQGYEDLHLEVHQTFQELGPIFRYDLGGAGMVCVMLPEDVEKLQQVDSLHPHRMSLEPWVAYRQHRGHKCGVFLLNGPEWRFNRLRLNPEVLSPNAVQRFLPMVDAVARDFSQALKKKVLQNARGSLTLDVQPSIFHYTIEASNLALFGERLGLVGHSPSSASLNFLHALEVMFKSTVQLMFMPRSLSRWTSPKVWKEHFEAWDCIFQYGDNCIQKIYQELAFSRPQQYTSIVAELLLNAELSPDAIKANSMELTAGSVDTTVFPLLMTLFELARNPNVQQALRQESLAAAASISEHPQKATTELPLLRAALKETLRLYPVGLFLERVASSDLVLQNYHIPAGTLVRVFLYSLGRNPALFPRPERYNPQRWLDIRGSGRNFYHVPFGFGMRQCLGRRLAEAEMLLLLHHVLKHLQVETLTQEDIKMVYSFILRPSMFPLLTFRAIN
In words: Inhibition of human CYP11B1 expressed in NCI-H295R cells at 100 nM. The format is cell-based.

For data set [6], the target named is T1, Cytochrome P450 11B2, mitochondrial. As to the kind of experiment: Inhibition of human aldosterone synthase expressed in V79 MZ cells. The format is cell-based, V79MZ. The method, boiled down: as §1
Data set [7] shares this target. As to the kind of experiment: Inhibition of human aldosterone synthase by cell based assay.
Data set [8] shares this target. As to the kind of experiment: Inhibition of human aldosterone synthase in homogenized rat glomerulosa tissue.
The species named for data set [9] is Homo sapiens. In words: Increase in aldosterone level in primary aldosteronism patient plasma at 50 mg, bid for 31 days. The format is functional.
Data set [10] is filed under the species Homo sapiens. In words: Increase in aldosterone level in sodium depleted healthy human urine. Type of data set: functional.
For data set [11], the species on record is Homo sapiens. As to the kind of experiment: Decrease in diastolic blood pressure in hypertension patient at 50 mg, bid for 8 weeks. The format is functional, Artery.
For data set [12], the species on record is Homo sapiens. As to the kind of experiment: Increase in aldosterone level in sodium depleted healthy human plasma. The format is functional.
Data set [13] concerns Rattus norvegicus. In words: Decrease in myocardial fibrosis in SHR rat at 1.2 mg/kg/day, po. As to conditions: Myocardium, read-out: INH.
Data set [14] relates to Rattus norvegicus. As to the kind of experiment: Decrease in aldosterone level Wistar rat plasma at 4 mg/kg, po measured after 2 hrs by radioimmunoassay. Type of data set: functional.
The test system of data set [15] is Rattus norvegicus. As to the kind of experiment: Decrease in corticosterone level Wistar rat plasma at 4 mg/kg, po measured after 2 hrs by radioimmunoassay. The format is functional.
The target of data set [16] is T1, Cytochrome P450 11B2, mitochondrial. In words: Inhibition of human aldosterone synthase expressed in V79 MZ cells assessed as inhibition of aldosterone synthesis. Type of data set: cell-based, V79MZ.
A short description of data set [17]: Tmax in sodium depleted healthy human. Conditions: in vivo.
Data set [18] is described as follows: Elimination half life in sodium depleted healthy human. Conditions: in vivo.
In data set [19] the target is T4, Cytochrome P450 11B2, mitochondrial (Rattus norvegicus, UniProt P30099).
T4 sequence (P30099 whole entry): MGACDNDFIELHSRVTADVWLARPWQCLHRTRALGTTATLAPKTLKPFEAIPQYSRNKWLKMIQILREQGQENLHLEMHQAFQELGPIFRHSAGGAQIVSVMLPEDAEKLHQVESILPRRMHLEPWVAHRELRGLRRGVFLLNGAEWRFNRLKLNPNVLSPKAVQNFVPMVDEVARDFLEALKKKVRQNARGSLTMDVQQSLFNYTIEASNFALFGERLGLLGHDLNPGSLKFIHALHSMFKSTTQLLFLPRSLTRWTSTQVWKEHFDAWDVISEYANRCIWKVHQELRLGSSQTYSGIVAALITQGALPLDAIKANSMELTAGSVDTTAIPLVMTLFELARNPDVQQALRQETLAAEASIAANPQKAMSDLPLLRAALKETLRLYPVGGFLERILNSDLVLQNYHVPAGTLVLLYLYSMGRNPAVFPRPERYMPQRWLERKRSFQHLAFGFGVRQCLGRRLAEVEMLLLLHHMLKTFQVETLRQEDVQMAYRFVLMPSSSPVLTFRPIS
In words: Inhibition of aldosterone synthase in rat adrenal assessed as decrease in aldosterone level at 100 uM.

Data set [20] addresses T4, Cytochrome P450 11B2, mitochondrial. As to the kind of experiment: Inhibition of aldosterone synthase in rat adrenal assessed as decrease in 18-OH-corticosterone level at 100 uM.

Broadly, the IC50 is the midpoint of a concentration-inhibition curve. One may read the inhibition as the relative decrease from the control value, in per cent. As a reminder, the Tmax is the time from dosing to the highest level. By half-life is commonly meant the time in which the quantity being followed falls by half.

In data set [1], `CC1(C)c2cc(Cl)ccc2C(=O)N1c1cncc(C2CCCN(S(C)(=O)=O)C2)n1` (stereo not drawn) came in with an IC50 of 2.8 nM. In addition, the Ratio IC50 in the data set filed under Homo sapiens [2] turned out to be 589.

Consider `Cn1c(=O)oc2cc(-c3cncc(C(O)C(F)(F)F)c3)ccc21` (stereo not drawn), for which, in [3], the IC50 was determined as 1.4 nM.

Consider `c1cncc(C2CCCCCCC2)c1`, for which the Ratio IC50 in the data set filed under Homo sapiens [2] is 50. On Cytochrome P450 1A2, this molecule had a 50% inhibitory concentration (IC50) greater than 100000 nM.

On to `CCS(=O)(=O)N(Cc1cncc(-c2cccc(Cl)c2Cl)c1)C1CC1`, for which the IC50 in data set [3] amounted to 5 nM.

In the case of `CCOC(=O)c1cncn1C1c2ccccc2C(=O)OC1(C)C` (stereo not drawn), 3 nM corresponded to half-maximal inhibition in data set [4] (IC50). The molecule also displayed an inhibition at 0.1 µM in data set [5] of 94%.

As for `Cc1cncc(-c2cc3n(n2)CCC(=O)N3)c1`, the Ratio IC50 in the data set filed under Homo sapiens [2] came to 128. In data set [6], this molecule had an IC50 of 2.2 nM.

Take `COc1cccc2c1CCC1C(c3cnc[nH]3)C21` (stereo not drawn): in [7], the IC50 stood at 41 nM. Moreover, the Ratio IC50 in the data set filed under Homo sapiens [2] came out at 2.

On to `c1ccc2c(-c3cccc4cncn34)cccc2c1`, for which the IC50 in [8] was 50 nM.

As for `Cn1c(-c2cncc3ccccc23)nc2ccc(F)c(F)c21`, in the data set filed under Homo sapiens [2], the Ratio IC50 is greater than 1000.

As to `CC(O)c1c(F)cncc1-c1cc2cc(Cl)c(F)cc2o1` (stereo not drawn), the Ratio IC50 in the data set listed under Homo sapiens [2] amounted to 427. Moreover, the IC50 in data set [3] came to 2.5 nM.

Turning to `Cc1ccncc1-c1cc(F)c2c(c1)CCc1nnc(C)n1-2`, the Ratio IC50 in the data set filed under Homo sapiens [2] is 421.

Consider `COC(=O)[C@@H]1CC2=CC(=O)CC[C@]2(C)[C@@]23O[C@@H]2C[C@@]2(C)[C@@H](CC[C@@]24CCC(=O)O4)[C@H]13` [EPLERENONE], for which the Activity in the data set filed under Homo sapiens [9] is recorded as 89%; in the data set filed under Homo sapiens [10], 88%; in the data set filed under Homo sapiens [11] it was -7.9 mmHg; in the data set listed under Homo sapiens [12], 38%.

On to `N#Cc1ccc([C@H]2CCCc3cncn32)cc1` [DEXFADROSTAT], for which the inhibition in vivo at 1.2 mg/kg/day in the data set with Rattus norvegicus [13] amounted to 50%.

`CSc1ccc(C2CCCn3cncc32)cc1` (stereo not drawn) came in with an inhibition in vivo at 4 mg/kg in the data set with Rattus norvegicus [14] of 62%.

Turning to `N#Cc1ccc2c(c1)C1(CCC2)OCCn2cncc21` (stereo not drawn), the inhibition in vivo at 4 mg/kg was 82% in the data set with Rattus norvegicus [14] and 15% in the data set with Rattus norvegicus [15].

Regarding `CN[C@@H]1C[C@H]2O[C@@](C)([C@@H]1OC)n1c3ccccc3c3c4c(c5c6ccccc6n2c5c31)C(=O)NC4` [STAUROSPORINE], the concentration for half-maximal inhibition (IC50) in data set [16] turned out to be 11 nM.

Consider `N#Cc1ccc([C@H]2CCc3cncn32)c(F)c1` [OSILODROSTAT], for which, in data set [17], the Tmax amounted to 1 h. For the same molecule, the half-life in [18] was 4 h.

As for `Oc1ccc2c(c1)CC(Cc1ccncc1)C2` (stereo not drawn), half-maximal inhibition in data set [7] (IC50) was put at 59 nM. Besides, the Ratio IC50 in the data set filed under Homo sapiens [2] was less than 5.

Turning to `CCS(=O)(=O)NCc1cncc(-c2c(C)c3ccccc3n2C)c1`, the Ratio IC50 in the data set filed under Homo sapiens [2] is 322.

In the case of `CC(=O)S[C@@H]1CC2=CC(=O)C=C[C@]2(C)[C@H]2CC[C@@]3(C)[C@@H]([C@@H]4C[C@@H]4[C@@]34CCC(=O)O4)[C@H]12` [MESPIRENONE], the inhibition at 100 µM in [19] and in data set [20] was greater than 40% in each case.
